Measurements from ChEMBL document CHEMBL4351026, “Antifungal activity, mode of action variability, and subcellular distribution of coumarin-based antifungal azoles” (Eur J Med Chem, 2019).
Values after ≈ are worked out from the molar mass of the structure shown. Active and inactive are the calls of the source. The calls are words filed in the database; no cut-off is given here.

Tests used:
[1] = tested on: Candida dubliniensis; test: Antifungal activity against Candida dubliniensis T-99 assessed as reduction in fungal cell growth incubated for 24 hrs by MTT based broth double dilution method; type: functional; conditions: T-99, 24 h
Procedure, shortened: (§1)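 Broth double-dilution in Casitone broth. Starter cultures were grown 24 or 48 h at 37 °C, 5% CO₂, diluted 1:100, and added to serial two-fold dilutions at 64 to 0.007 µg/mL. Final inoculum was 5 x 10^4 to 5 x 10^5 CFU/mL; DMSO was 0.0012–1.3%. Plates were incubated at 37 °C, 5% CO₂, then MTT was added for 2 h. MIC followed CLSI M27-A3. Triplicates, two independent experiments.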

[2] = target: Cytochrome P450 3A4 (Homo sapiens, UniProt P08684); test: Inhibition of recombinant human CYP3A4 using Luciferin-PPXE as substrate preincubated for 10 mins followed by NADPH addition measured after 15 mins by luminometric method; type: ADME
Chain of Cytochrome P450 3A4 (P08684 whole entry): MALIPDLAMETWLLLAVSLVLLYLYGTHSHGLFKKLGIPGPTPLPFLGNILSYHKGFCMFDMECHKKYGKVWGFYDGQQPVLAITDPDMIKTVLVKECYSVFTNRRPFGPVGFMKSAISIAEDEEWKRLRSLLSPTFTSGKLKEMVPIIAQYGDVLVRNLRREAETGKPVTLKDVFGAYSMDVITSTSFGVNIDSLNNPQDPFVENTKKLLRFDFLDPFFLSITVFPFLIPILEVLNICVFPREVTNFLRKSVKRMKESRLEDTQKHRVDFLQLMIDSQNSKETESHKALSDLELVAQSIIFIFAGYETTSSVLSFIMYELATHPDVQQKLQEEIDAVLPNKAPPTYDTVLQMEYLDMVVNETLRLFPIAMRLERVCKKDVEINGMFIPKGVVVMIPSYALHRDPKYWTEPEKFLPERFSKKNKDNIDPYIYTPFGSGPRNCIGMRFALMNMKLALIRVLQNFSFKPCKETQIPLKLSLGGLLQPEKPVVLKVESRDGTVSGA
Procedure, shortened: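 P450-Glo luminescent assay, Luciferin-PPXE substrate. Compound was mixed with membranes containing recombinant human CYP3A4; controls were vehicle with membranes lacking CYP3A4. After 10 min preincubation at 37 °C, NADPH regeneration reagent was added and the mixture kept 15 min at 37 °C. Luciferin detection reagent stopped the reaction; after 20 min at room temperature, luminescence was read. Duplicates.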

[3] = tested on: Nakaseomyces glabratus; test: Antifungal activity against Candida glabrata ATCC 66032 assessed as reduction in fungal cell growth incubated for 48 hrs by MTT based broth double dilution method; type: functional; conditions: ATCC 66032, 48 h; procedure, shortened: as §1
[4] = tested on: Nakaseomyces glabratus; test: Antifungal activity against Candida glabrata 192 assessed as reduction in fungal cell growth incubated for 24 hrs by MTT based broth double dilution method; type: functional; conditions: Nakaseomyces glabratus, 192, 24 h; procedure, shortened: as §1
[5] = tested on: Nakaseomyces glabratus; test: Antifungal activity against Candida glabrata ATCC 66032 assessed as reduction in fungal cell growth incubated for 24 hrs by MTT based broth double dilution method; type: functional; conditions: ATCC 66032, 24 h; procedure, shortened: as §1
[6] = tested on: Candida albicans; test: Antifungal activity against ERG11/ERG3 knocked out Candida albicans SN152 assessed as zone of inhibition at 25 ug […] by disk diffusion method; type: functional, organism-based
[7] = tested on: Candida albicans; test: Antifungal activity against Candida albicans P-87 assessed as reduction in fungal cell growth incubated for 24 hrs by MTT based broth double dilution method; type: functional; conditions: P-87, 24 h; procedure, shortened: as §1
[8] = tested on: Meyerozyma guilliermondii; test: Antifungal activity against Candida guilliermondii T-47 assessed as reduction in fungal cell growth incubated for 24 hrs by MTT based broth double dilution method; type: functional; conditions: T-47, 24 h; procedure, shortened: as §1
[9] = tested on: Candida albicans; test: Antifungal activity against Candida albicans ATCC 90028 assessed as reduction in fungal cell growth incubated for 48 hrs by MTT based broth double dilution method; type: functional; conditions: ATCC 90028, 48 h; procedure, shortened: as §1
[10] = tested on: Candida albicans; test: Antifungal activity against Candida albicans ATCC 90028 assessed as reduction in fungal cell growth incubated for 24 hrs by MTT based broth double dilution method; type: functional; conditions: ATCC 90028, 24 h; procedure, shortened: as §1
[11] = Drug distribution in Candida glabrata 2001 assessed as subcellular compound distribution at 10 uM incubated for 60 mins by fluorescent imaging analysis; type: ADME; conditions: nakaseomyces glabratus, 1 h
Procedure, shortened: (§2)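 Yeast were grown overnight at 30 °C in YPD liquid, diluted 1:10, and grown 2 h at 30 °C to log phase. Fluorescent azole was added at 10 µM final and incubated 60 min in the dark. Cells were washed once in PBS and imaged on slides in bright field and fluorescence (ex 427 nm, em 510 nm).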

[12] = tested on: Candida albicans; test: Antifungal activity against Candida albicans SN152 assessed as reduction in fungal cell growth incubated for 24 hrs by MTT based broth double dilution method; type: functional; conditions: SN152, 24 h; procedure, shortened: as §1
[13] = tested on: Candida parapsilosis; test: Antifungal activity against Candida parapsilosis ATCC 22019 assessed as reduction in fungal cell growth incubated for 24 hrs by MTT based broth double dilution method; type: functional; conditions: Lodderomyces parapsilosis, ATCC 22019, 24 h; procedure, shortened: as §1
[14] = tested on: Candida albicans; test: Antifungal activity against Candida albicans SN152 assessed as reduction in fungal cell growth incubated for 48 hrs by MTT based broth double dilution method; type: functional; conditions: SN152, 48 h; procedure, shortened: as §1
[15] = Drug distribution in Candida albicans SN152 assessed as subcellular compound distribution at 10 uM incubated for 60 mins by fluorescent imaging analysis; type: ADME; conditions: 1 h; procedure, shortened: as §2
[16] = tested on: Candida albicans; test: Antifungal activity against Candida albicans SN152 assessed as zone inhibition at 25 ug incubated for 24 hrs by disk diffusion method; type: functional, organism-based
Procedure, shortened: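 Strains were streaked on YPD agar and grown at 30 °C: 24 h for parental SN152, 48 h for the erg11ΔΔ erg3ΔΔ mutant. Colonies were suspended in PBS and adjusted to OD 0.02 (SN152) or 0.03 (mutant), then spread on Casitone plates. A 6-mm disk loaded with 25 µg compound was placed centrally. Plates were incubated at 30 °C and photographed after 24 h.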

[17] = tested on: Nakaseomyces glabratus; test: Antifungal activity against Candida glabrata ATCC 2001 assessed as reduction in fungal cell growth incubated for 24 hrs by MTT based broth double dilution method; type: functional; conditions: ATCC 2001, 24 h; procedure, shortened: as §1
[18] = tested on: Candida parapsilosis; test: Antifungal activity against Candida parapsilosis ATCC 90018 assessed as reduction in fungal cell growth incubated for 24 hrs by MTT based broth double dilution method; type: functional; conditions: Lodderomyces parapsilosis, ATCC 90018, 24 h; procedure, shortened: as §1
[19] = tested on: Nakaseomyces glabratus; test: Antifungal activity against Candida glabrata 192 assessed as reduction in fungal cell growth incubated for 48 hrs by MTT based broth double dilution method; type: functional; conditions: Nakaseomyces glabratus, 192, 48 h; procedure, shortened: as §1
[20] = tested on: HEK-293T; test: Cytotoxicity against human HEK293T cells assessed as reduction in cell viability at 5 to 50 uM incubated for 24 hrs by XTT assay; type: cell-based
Procedure, shortened: (§3)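 HEK-293T were grown in DMEM with 10% FBS; HepG2 in RPMI with 15% FBS; both at 37 °C, 5% CO₂. Cells (4000 HepG2 or 7000 HEK-293T per well) were seeded on poly-D-lysine wells. After 24 h the medium was renewed and compounds added at 5–50 µM from 1 mM stocks in 10% DMSO/0.3% Tween/PBS. After 24 h more, XTT was added for 2 h at 37 °C; absorbance was read at 475 nm against 660 nm reference.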

[21] = (§4) Cytotoxicity against human HEK293T cells assessed as reduction in cell viability at 5 to 50 uM incubated for 24 hrs by XTT assay relative to control; type: cell-based, HEK-293T; conditions: HEK293T cells, read-out: INH
Procedure, shortened: (§5)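 HEK-293T cells were grown in DMEM with 10% FBS, 1% NEAA, 1% pyruvate and pen-strep-nystatin at 37 °C and 5% CO2. 7000 cells/well were seeded on poly-D-lysine-coated wells. After 24 h the medium was renewed and compounds were added at 5–50 µM from 1 mM stocks in 10% DMSO/0.3% Tween/PBS. After 24 h, XTT was added for 2 h at 37 °C, with absorbance read at 475 nm (reference 660 nm).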

[22] = Cytotoxicity against human HepG2 cells assessed as reduction in cell viability at 5 to 50 uM incubated for 24 hrs by XTT assay relative to control; type: cell-based; conditions: read-out: INH
Procedure, shortened: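 HepG2 cells were maintained in RPMI with 15% FBS, 1% NEAA, 1% pyruvate and pen-strep-nystatin at 37 °C and 5% CO2. 4000 cells/well were plated on poly-D-lysine coating and given fresh medium after 24 h. Compounds were dosed at 5–50 µM from 1 mM stocks in 10% DMSO/0.3% Tween/PBS and incubated 24 h. Viability was read by XTT (2 h, 37 °C) at 475 nm against 660 nm.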

[23] = tested on: HepG2; test: Cytotoxicity against human HepG2 cells assessed as reduction in cell viability at 5 to 50 uM incubated for 24 hrs by XTT assay; type: cell-based; conditions: hepg2, 24 h; procedure, shortened: as §3
[24] = tested on: HEK-293T; test: as §4; type: cell-based; conditions: hek-293t, 24 h, 50 µM; procedure, shortened: as §5

Structure (SMILES)	MIC [1]	IC50 [2]	MIC [3]	MIC [4]	MIC [5]	inhibition zone (IZ) [6]	MIC [7]	MIC [8]	MIC [9]	MIC [10]	Drug uptake [11]	MIC [12]	MIC [13]	MIC [14]	Drug uptake [15]	inhibition zone (IZ) [16]	MIC [17]	MIC [18]	MIC [19]	cytotoxicity at 24 h, up to 50 µM [22]	also measured
CCN(CC)c1ccc2cc(C(=O)NCC(O)(Cn3cncn3)c3ccc(F)cc3F)c(=O)oc2c1 (racemic)	1 µg/mL (≈ 2.01 µM)	1020 nM	> 64 µg/mL	8 µg/mL (≈ 16.1 µM)	4 µg/mL (≈ 8.04 µM)	inactive	0.06 µg/mL (≈ 0.121 µM)	1 µg/mL (≈ 2.01 µM)	0.125 µg/mL (≈ 0.251 µM)	0.06 µg/mL (≈ 0.121 µM)	Active	0.03 µg/mL (≈ 0.0603 µM)	1 µg/mL (≈ 2.01 µM)	0.125 µg/mL (≈ 0.251 µM)	Active	Active	16 µg/mL (≈ 32.2 µM)	0.125 µg/mL (≈ 0.251 µM)	> 64 µg/mL		
CCN(CC)c1ccc2cc(C(=O)NCC(O)(Cn3cncn3)c3ccc(Cl)cc3Cl)c(=O)oc2c1 (racemic)	0.5 µg/mL (≈ 0.943 µM)	351 nM	> 64 µg/mL	4 µg/mL (≈ 7.54 µM)	4 µg/mL (≈ 7.54 µM)	inactive	0.03 µg/mL (≈ 0.0566 µM)	0.25 µg/mL (≈ 0.471 µM)	0.06 µg/mL (≈ 0.113 µM)	0.03 µg/mL (≈ 0.0566 µM)		0.03 µg/mL (≈ 0.0566 µM)	0.5 µg/mL (≈ 0.943 µM)	0.06 µg/mL (≈ 0.113 µM)		Active	16 µg/mL (≈ 30.2 µM)	0.06 µg/mL (≈ 0.113 µM)	> 64 µg/mL	< 40%	Activity [20]: Non-Toxic; cytotoxicity at 24 h, up to 50 µM [21]: < 40%; Activity [23]: Non-Toxic
CCN(CC)c1ccc2cc(C(=O)NCC(O)(Cn3ccnc3)c3ccc(F)cc3F)c(=O)oc2c1 (racemic)	0.5 µg/mL (≈ 1.01 µM)	1310 nM	32 µg/mL (≈ 64.4 µM)	2 µg/mL (≈ 4.03 µM)	8 µg/mL (≈ 16.1 µM)	Active	0.06 µg/mL (≈ 0.121 µM)	0.5 µg/mL (≈ 1.01 µM)	0.06 µg/mL (≈ 0.121 µM)	0.015 µg/mL (≈ 0.0302 µM)	Active	0.06 µg/mL (≈ 0.121 µM)	0.125 µg/mL (≈ 0.252 µM)	0.125 µg/mL (≈ 0.252 µM)	Active	Active	8 µg/mL (≈ 16.1 µM)	0.015 µg/mL (≈ 0.0302 µM)	4 µg/mL (≈ 8.06 µM)		
C[C@@H](c1ncncc1F)[C@](O)(Cn1cncn1)c1ccc(F)cc1F [VORICONAZOLE]	0.06 µg/mL (≈ 0.172 µM)		4 µg/mL (≈ 11.5 µM)	0.125 µg/mL (≈ 0.358 µM)	0.5 µg/mL (≈ 1.43 µM)	inactive	0.007 µg/mL (≈ 0.02 µM)	0.06 µg/mL (≈ 0.172 µM)	0.007 µg/mL (≈ 0.02 µM)	0.007 µg/mL (≈ 0.02 µM)		0.007 µg/mL (≈ 0.02 µM)	0.03 µg/mL (≈ 0.0859 µM)	0.007 µg/mL (≈ 0.02 µM)		Active	2 µg/mL (≈ 5.73 µM)	0.015 µg/mL (≈ 0.0429 µM)	0.25 µg/mL (≈ 0.716 µM)	< 40%	Activity [24]: < 40%
